Calls of active or inactive are those of the source. No cut-off for these calls is given here.
Key:
[1] = test system: Panel NCI-60 (60 carcinoma cell lines); assay: Antiproliferative activity against human panel NCI-60 (60 carcinoma cell lines) assessed as inhibition of cell growth at 10 uM incubated for 72 hrs by SRB assay; format: functional, cell-based
[2] = Stability in phosphate buffer at pH 4 assessed as half life at 30 ug/ml measured for 24 hrs by analytical HPLC analysis; format: physicochemical; settings: dose 30 µg/ml
HT-29 [3] = assay: Induction of apoptosis in human HT-29 cells assessed as upregulation of Bax protein expression at 0.1 to 1 uM incubated for 48 hrs by Western blot analysis; format: functional, cell-based; settings: dose 0.1-1 µM
Summary of the method: (§1)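 HT-29 seeded at 1 × 10⁵ cells per T25 flask; left untreated, given vehicle (0.1% EtOH v/v) or compound at 0.1 or 1 µM for 48 h. Whole-cell lysates in RIPA with protease/phosphatase inhibitors, equal protein (BCA) on 12% SDS-PAGE, PVDF; probed for Mcl-1, PARP, Bax (1:1000), HRP secondary, ECL detection, GAPDH loading control; three independent occasions.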

HL-60 [4] = assay: Antiproliferative activity against […] human HL-60 cells assessed as inhibition of cell growth incubated for 72 hrs by alamar blue assay; format: functional, cell-based; settings: HL-60, 72 h
Summary of the method: (§2)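 Cells seeded 24 h before treatment (HL-60 4 × 10⁴, MCF-7 5 × 10³ per well), then given medium, vehicle (1% ethanol v/v) or serial dilutions (eight concentrations) for 72 h. Alamar Blue (10% v/v) added for 3–5 h at 37 °C in the dark, fluorescence read at ex 530/em 590 nm. Viability expressed relative to vehicle (100%), IC50 from dose–response curves; three experiments in triplicate.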

[5] = molecular target: T1, Tubulin beta (Homo sapiens) (UniProt P68371+Q9H4B7+Q13509+P04350+Q3ZCM7+P07437+Q13885+Q9BVA1+Q9BUF5+A6NNZ2); assay: Binding affinity to colchicine binding site of beta-tubulin in human MCF7 cells assessed as inhibition of beta-tubulin-EBI adduct formation at 10 uM pretreated for 2 hrs followed by EBI addition and measured after 1.5 hrs by Western blot analysis; format: cell-based; settings: time 3.5 hrs
Summary of the method: (§3)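 Cells seeded at 5 × 10⁴/well, grown overnight, treated with vehicle (0.1% ethanol v/v) or compound (10 µM) for 2 h, then EBI (100 µM) added for 1.5 h. Cells washed with ice-cold PBS, lysed in Laemmli buffer, run on SDS-PAGE, blotted and probed for β-tubulin to detect the faster-migrating β-tubulin–EBI adduct; GAPDH reprobe for loading; three independent experiments.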

HL-60 [6] = assay: Antiproliferative activity against human HL-60 cells assessed as inhibition of cell growth incubated for 72 hrs by SRB assay; format: functional
Tubulin (Homo sapiens) [7] = molecular target: T2, Tubulin (Homo sapiens) (UniProt P68371+Q9H4B7+P0DPH7+P68366+Q13509+Q71U36+P04350+Q3ZCM7+P07437+P68363+Q9BQE3+Q6PEY2+Q13885+Q9BVA1+Q9BUF5); assay: Induction of microtubule disruption in human MCF7 cells assessed as depolymerization of microtubules at 0.5 uM incubated for 16 hrs by immunofluorescence based confocal microscopic analysis; format: cell-based
Summary of the method: (§4)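 MCF-7 seeded at 1 × 10⁵ cells/mL on chamber slides, treated 16 h with vehicle (1% ethanol v/v), CA-4 (0.1 µM) or compounds (0.5 µM). Paraformaldehyde fixation (4%, 20 min), Triton X-100 permeabilisation, BSA block, anti-α-tubulin-FITC (DM1A) plus Alexa Fluor 488, DAPI mounting; confocal imaging with identical settings per experiment; three independent occasions.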

HT-29 [8] = assay: Antiproliferative activity against human HT-29 cells assessed as inhibition of cell growth incubated for 72 hrs by SRB assay; format: functional
Summary of the method: (§5)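 HT-29 (DMEM Glutamax, 10% FBS) seeded at 1 × 10⁴ cells/well, treated after 24 h with vehicle (1% ethanol v/v) or serial dilutions (eight concentrations) for 72 h; viability measured by sulforhodamine B protocol. Percent viability relative to vehicle control, IC50 from dose–response curves; mean of three experiments in triplicate.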

Tubulin (Homo sapiens) [9] = molecular target: T2, Tubulin (Homo sapiens); assay: Induction of microtubule disruption in human MCF7 cells assessed as inhibition of microtubule formation at 0.5 uM incubated for 16 hrs by immunofluorescence based confocal microscopic analysis; format: cell-based; summary of the method: as §4
[10] = test system: Panel NCI-60 (60 carcinoma cell lines); assay: Antiproliferative activity against human panel NCI-60 (60 carcinoma cell lines) incubated for 72 hrs by SRB assay; format: functional; settings: read-out: LC50 (the source's name)
HT-29 [11] = assay: Induction of cell cycle arrest in human HT-29 cells assessed as accumulation of cells in sub-G1 phase at 0.5 uM incubated for 72 hrs by RNase/PI staining based flow cytometry analysis (reference value: 6%); format: functional
Summary of the method: (§6)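 HT-29 treated with vehicle (0.1% ethanol v/v) or compound at 0.5 µM for 24, 48 and 72 h. Adherent plus detached cells collected, fixed overnight in ice-cold 70% ethanol at −20 °C, stained with PI (50 µg/mL) plus RNase A (50 µg/mL) 30 min at 37 °C. 10,000 cells analysed by flow cytometry at 488 nm; sub-G1, G0/G1, G2/M gated on DNA content; mean of three experiments.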

MCF7 [12] = assay: Antiproliferative activity against […] human MCF7 cells assessed as inhibition of cell growth incubated for 72 hrs by alamar blue assay; format: functional, cell-based; settings: MCF7, 72 h; summary of the method: as §2
Tubulin (Bos taurus) = Tubulin (Bos taurus) (UniProt Q6B856+Q862L2+Q862F3); assay: Inhibition of bovine tubulin polymerisation assessed as fold reduction in Vmax at 10 uM measured every 30 secs for 30 mins by spectrophotometric method relative to control; format: protein assay
MCF7 [13] = assay: Induction of cell cycle arrest in human MCF7 cells assessed as accumulation of cells at G2/M phase at 0.5 uM incubated for 24 hrs by RNase/PI staining based flow cytometry analysis (reference value: 24%); format: functional
[14] = Stability in phosphate buffer at pH 9 assessed as half life at 30 ug/ml measured for 24 hrs by analytical HPLC analysis; format: physicochemical; settings: dose 30 µg/ml
MCF7 [15] = assay: Induction of cell cycle arrest in human MCF7 cells assessed as accumulation of cells at sub-G1 phase at 0.5 uM incubated for 72 hrs by RNase/PI staining based flow cytometry analysis (reference value: 4%); format: functional
Tubulin (Homo sapiens) [16] = molecular target: T2, Tubulin (Homo sapiens); assay: Induction of microtubule disruption in human HT-29 cells assessed as complete loss of microtubule structure at 0.5 uM incubated for 16 hrs by immunofluorescence based confocal microscopic analysis; format: cell-based
Summary of the method: (§7)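 Fixed in 4% paraformaldehyde, permeabilised in 0.5% Triton X-100, blocked in 5% BSA, stained with anti-α-tubulin-FITC (DM1A, 1:100, 2 h) and Alexa Fluor 488, DAPI counterstain; confocal imaging, three occasions.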

HT-29 [17] = assay: Induction of apoptosis in human HT-29 cells assessed as decrease in Mcl-1 protein expression at 0.1 to 1 uM incubated for 48 hrs by Western blot analysis; format: functional, cell-based; settings: dose 0.1-1 µM; summary of the method: as §1
HT-29 [18] = assay: Antiproliferative activity against combretastatin A-4 resistant human HT-29 cells assessed as inhibition of cell growth incubated for 72 hrs by SRB assay; format: functional, cell-based; settings: HT-29, 72 h; summary of the method: as §5
MCF7 [19] = assay: Antiproliferative activity against human MCF7 cells assessed as inhibition of cell growth incubated for 72 hrs by SRB assay; format: functional
HT-29 [20] = assay: Induction of cell cycle arrest in human HT-29 cells assessed as reduction in cells in S phase at 0.5 uM incubated for 72 hrs by RNase/PI staining based flow cytometry analysis; format: functional; summary of the method: as §6
Tubulin (Homo sapiens) [21] = molecular target: T2, Tubulin (Homo sapiens); assay: Induction of microtubule disruption in human MCF7 cells assessed as shrunken spindle shaped microtubule formation at 0.5 uM incubated for 16 hrs by immunofluorescence based confocal microscopic analysis; format: cell-based; summary of the method: as §4
HT-29 [22] = assay: Induction of cell cycle arrest in human HT-29 cells assessed as accumulation of cells at G2/M phase at 0.5 uM incubated for 72 hrs by RNase/PI staining based flow cytometry analysis relative to control; format: functional; summary of the method: as §6
HT-29 [23] = assay: Induction of cell cycle arrest in human HT-29 cells assessed as reduction in cells in G0 phase at 0.5 uM incubated for 72 hrs by RNase/PI staining based flow cytometry analysis; format: functional; summary of the method: as §6
[24] = Stability in phosphate buffer at pH 7.4 assessed as half life at 30 ug/ml measured for 24 hrs by analytical HPLC analysis; format: physicochemical; settings: dose 30 µg/ml
[25] = molecular target: T1, Tubulin beta (Homo sapiens); assay: Binding affinity to colchicine binding site of beta-tubulin in human HT-29 cells assessed as inhibition of beta-tubulin-EBI adduct formation at 10 uM pretreated for 2 hrs followed by EBI addition and measured after 1.5 hrs by Western blot analysis; format: cell-based; settings: time 3.5 hrs; summary of the method: as §3
Tubulin (Homo sapiens) [26] = molecular target: T2, Tubulin (Homo sapiens); assay: Induction of microtubule disruption in human HT-29 cells assessed as appearance of multiple micronucleus at 0.5 uM incubated for 16 hrs by immunofluorescence based confocal microscopic analysis; format: cell-based; summary of the method: as §7
HT-29 [27] = assay: Induction of apoptosis in human HT-29 cells assessed as increase in PARP cleavage at 0.1 uM incubated for 48 hrs by Western blot analysis; format: functional, cell-based; summary of the method: as §1
Tubulin (Homo sapiens) [28] = molecular target: T2, Tubulin (Homo sapiens); assay: Induction of microtubule disruption in human HT-29 cells assessed as complete loss of microtubule structure incubated for 16 hrs by immunofluorescence based confocal microscopic analysis; format: cell-based; summary of the method: as §7
Tubulin (Homo sapiens) [29] = molecular target: T2, Tubulin (Homo sapiens); assay: Induction of microtubule disruption in human HT-29 cells assessed as appearance of multiple micronucleus incubated for 16 hrs by immunofluorescence based confocal microscopic analysis; format: cell-based; summary of the method: as §7

## COc1cc(N2C(=O)C(O)C2c2ccc(SC)cc2)cc(OC)c1OC (racemic)
[1]
  inhibition: Active
[2]
  half-life at 30 ug/ml: 16 h
HT-29 [3]
  Activity: Active
HL-60 [4]
  IC50: 15 nM
[5]
  inhibition: Active
HL-60 [6]
  GI50: < 10 nM
Tubulin (Homo sapiens) [7]
  Activity: Active
HT-29 [8]
  GI50: < 10 nM
Tubulin (Homo sapiens) [9]
  Activity: Active
[10]
  CC50: > 100000 nM
HT-29 [11]
  Activity: 15%
MCF7 [12]
  IC50: 5 nM
Tubulin (Bos taurus)
  fold change (FC): 3.5
MCF7 [13]
  Activity: 70%
[14]
  half-life at 30 ug/ml: 16 h
MCF7 [15]
  Activity: 12%
Tubulin (Homo sapiens) [16]
  Activity: Active
HT-29 [17]
  Activity: Active
HT-29 [18]
  IC50: 15 nM
MCF7 [19]
  GI50: < 10 nM
HT-29 [20]
  Activity: Active
Tubulin (Homo sapiens) [21]
  Activity: Active
HT-29 [22]
  Activity: 68%
HT-29 [23]
  Activity: Active
[24]
  half-life at 30 ug/ml: > 24 h
[25]
  inhibition: Active
Tubulin (Homo sapiens) [26]
  Activity: Active
HT-29 [27]
  Activity: Active

## COc1ccc(C2C(c3ccccc3)C(=O)N2c2cc(OC)c(OC)c(OC)c2)cc1 (mixture of isomers)
Tubulin (Homo sapiens) [28]
  Activity: Active
HL-60 [4]
  IC50: 24 nM
HT-29 [11]
  Activity: 19%
MCF7 [12]
  IC50: 15 nM
Tubulin (Homo sapiens) [29]
  Activity: Active
HT-29 [18]
  IC50: 22 nM
HT-29 [20]
  Activity: Active
HT-29 [22]
  Activity: 50%
HT-29 [23]
  Activity: Active

From ChEMBL document CHEMBL5252538, “β-Lactam analogues of combretastatin A-4 prevent metabolic inactivation by glucuronidation in chemoresistant HT-29 colon cancer cells” (Eur J Med Chem, 2017)
